# AHR act: human AHR activation; activation, % at 5 µM; P35869; AHR-responsive luciferase reporter cells, luminescence; hit rate 2.5% among 320,000; AID 2796; in the data active = activation above about 47%;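 note: 0% = vehicle wells and 100% = reference agonist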
# TbMetRS inhib: Trypanosoma brucei MetRS inhibition | purified T. brucei MetRS, ATP depletion, Kinase-Glo luminescence | inhibition, % at 11.9 µM | hit rate 0.4% among 360,000 | AID 624268;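 active = inhibition above a per-plate cutoff of the control wells' mean inhibition plus 3 SD, cut at about 5.5% in these data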;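 note: 0% = DMSO wells median and 100% = median of wells with control inhibitor compound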
#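 System: purified T. brucei MetRS enzyme / Detection: Kinase-Glo luciferase luminescence reporting remaining unconsumed ATP / Medium: HEPES buffer with MgCl2, KCl, DTT, spermine, BSA, pyrophosphatase / Replication: singlicate, one well per compound / Evaluation: percent inhibition relative to median high and low control wells / Schedule: 2 h aminoacylation at 25 °C after 15 min preincubation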
# SMARCA2 act: activators of SMARCA2 function; MG213 cells, MMTV-luciferase reporter, dexamethasone, overnight; activation, % at 9.1 µM; hit rate 1% among 370,000; AID 652017; in the data active = activation above about 7.8%;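 note: 0% = vehicle wells and 100% = reference activator wells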
# TAG inh: inhibitors of triacylglycerol accumulation. H9c2 cells, Nile Red lipid (TAG) fluorescence; cells loaded with 200 µM oleic acid. inhibition, % at 12.5 µM. hit rate 0.66% among 230,000;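 active = pattern-corrected inhibition of lipid staining of at least 50% with the nuclear-stain viability signal not falling by more than 50%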;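 note: 0% = DMSO wells and 100% = triacsin C control wells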
# Efflux pump inh: inhibitors of Candida antifungal efflux pumps expressed in yeast. hit rate 0.44% among 330,000. S. cerevisiae Candida pump triplex, Nile Red efflux. inhibition, % at 10 µM. AID 485275;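 active = plate passing quality check with inhibition over a set limit, or well fluorescence over plate mean plus 4 SD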;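 note: Nile Red retained in pooled yeast measured as flow cytometry median fluorescence; 0% = buffer negative control and 100% = Enniatin B positive control; higher means more Nile Red kept so more efflux inhibition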
# Active calls of the source: *; . = not tested or not shown. This is a sample that favours compounds with a hit; in the whole collection about 4.1% have one here.
SMILES,AHR act,TbMetRS inhib,SMARCA2 act,TAG inh,Efflux pump inh
CCc1ccc2c(c1)C1(NN=C(c3ccc(C)cc3)S1)C(=O)N2 (centres undefined),55*,0,5,-14,0
CC(/C=C/C(=O)c1ccc(C)cc1)=C\c1ccccc1,64*,0,2,-7,0
COc1ccc(OC)c(CCNC(=O)CC2Oc3ccccc3NC2=O)c1 (centres undefined),52*,0,-2,3,0
Cc1ccccc1Cn1cc(COC(=O)Nc2ccc(F)cc2)nn1,.,.,-1,.,.
COc1ccccc1NC(=O)OCCCN1CCC2(CCC(C)CC2)C1=O (centres undefined),.,.,-1,.,.
COc1ccc(CNC(=O)c2cnn3c(C(F)F)cc(C)nc23)cc1OC,52*,-1,-2,1,0
Cc1cccc2c1nc(-c1ccccc1)n1nnnc21,57*,-1,2,.,0
Cc1cccc(NC(=O)c2nc[nH]c2C(=O)NCCCNC(=O)c2[nH]cnc2C(=O)Nc2cccc(C)c2)c1,14,0,0,84*,0
Cc1ccccc1Cn1c(=O)n(Cc2ccco2)c(=O)c2ccccc21,-2,-1,0,-21,0
C/C(=N/NC(=O)c1cccs1)c1cccs1,14,0,2,3,0
CCOC(=O)N1CCN(c2c(N3CCN(C(=O)OCC)CC3)c(=O)c2=O)CC1,-1,0,0,-1,0
Cc1nn(-c2ccccc2)c2nc(-c3ccncc3)cc(C(=O)NCc3ccco3)c12,65*,-1,-1,40,0
COc1ccc(C2C(C(=O)N3CCCCC3C)CC(=O)N2c2ccc(OC)cc2)cc1 (centres undefined),.,.,0,.,.
O=C(Nc1ccccc1)N1CCn2c1nc1ccccc12,51*,-1,0,3,0
COC(=O)C1CN(Cc2ccc(F)cc2)CCS(=O)(=O)N1Cc1cn(Cc2ccc(C)cc2)nn1 (centres undefined),.,.,-1,.,.
O=C(Nc1cccc(F)c1)C1CCCN(C(=O)c2ccc(Cl)cc2)C1 (centres undefined),51*,0,-5,-1,0
CCOC(=O)C1=NOC(C(=O)Nc2nccs2)(C(=O)C2CC2)C1 (centres undefined),.,.,-2,.,.
CC(C)NC(=O)CC(=O)N/N=C/c1ccc(Br)cc1,53*,-1,1,.,0
O=C(CC(=O)Nc1ccc(Cl)cc1Cl)Nc1ccc(Cl)cc1Cl,4,-1,-2,.,0
COc1ccc(C)cc1Nc1n[n+](-c2ccccc2)c(-c2ccc(NC(C)=O)cc2)s1,65*,0,1,-4,0
O=C(Cc1ccc2c(c1)OCCO2)Nc1cccc(S(=O)(=O)N2CCOCC2)c1,-1,0,3,-16,0
Cc1sc2ncnc(NCc3cccnc3)c2c1C,61*,0,-2,-4,0
CCn1nc(NC(=O)c2cccnc2)c2cc3ccccc3nc21,64*,0,3,2,0
CCCCCCSc1cc(-c2nc3cc(C)ccn3c2NCCCC)ccc1OC,20,0,1,2,0
O=C(NN=C1CCCCCC1)c1cc2ccccc2cc1O,3,1,-1,11,0
SMILES,AHR act,TbMetRS inhib,SMARCA2 act,TAG inh,Efflux pump inh
Cc1cccc(N2CCN(Cc3ccc([N+](=O)[O-])o3)CC2)c1C,57*,0,-1,-2,0
Cn1c(=NCC(O)COc2ccccc2)sc2ccccc21 (centres undefined),-13,-1,1,-6,0
CCN(CC)CCCN(Cc1cc2cc3c(cc2[nH]c1=O)OCO3)C(=S)Nc1ccccc1OC,2,0,2,12,0
COc1ccc(/C=C(\C#N)c2cc(OC)c(OC)cc2[N+](=O)[O-])cc1,13,-1,-1,-3,0
Cc1nc(=S)n(-c2ccccc2)[nH]1,7,0,0,0,0
Cc1nc2nc(SCC(=O)C(C)(C)C)[nH]c2cc1Br,47*,0,3,-29,0
Cn1c(SCC(=O)Nc2ccc(F)cc2F)nnc1-c1cccnc1,48*,-1,0,23,0
CCOCCCNC(=O)c1cc2c(-c3ccc(Cl)cc3)nn(C)c2s1,56*,2,-2,32,0
CN(CCCOC(=O)c1cccs1)C1CN(Cc2cn(Cc3ccccc3Cl)nn2)S(=O)(=O)C1 (centres undefined),.,.,-2,.,.
CCC(=O)Nc1c(-c2ccc3ccccc3c2)nc2ccccn12,50*,-2,0,.,0
CCCCN1C(=O)C(=O)NC[C@H]1Cc1cccc2ccccc12,.,-1,-6,.,.
COc1ccc(S(=O)(=O)Nc2cc(SCC(=O)O)c(O)c3ccccc23)cc1,66*,1,0,.,0

# Assay outcomes deposited in PubChem BioAssay by several laboratories.
